# Measured values gathered from unrelated publications.
# Compare with care: the assays were run in different laboratories.
# Observed: enzyme activity
# Mode: inhibitor
# EGFR: Epidermal growth factor receptor (EGFR, Homo sapiens, UniProt P00533)
# EGFR L858R/T790M: Epidermal growth factor receptor (EGFR, Homo sapiens, UniProt P00533, L858R/T790M)
# EGFR L858R: Epidermal growth factor receptor (EGFR, Homo sapiens, UniProt P00533, L858R)
# EGFR T790M: Epidermal growth factor receptor (EGFR, Homo sapiens, UniProt P00533, T790M)
Structure (SMILES),target,assay,setting,inhibition [%]
CN(C)C1CCN(CC#Cc2nn(C3CCCC3)c3nc(NCc4ccccc4)ncc23)C1 (stereo not drawn),EGFR,FRET,10 µM,17
COc1cc2nccc(Oc3ccc(NC(=O)c4c5n(n(-c6ccc(F)cc6)c4=O)CCCC5)cc3)c2cc1OC,EGFR,,0.1 µM,-2
C=CC(=O)Nc1cc(Nc2nc(Nc3cnn(C)c3)c3sccc3n2)c(OC)cc1N(C)CCN(C)C,EGFR L858R/T790M,ELISA,0.1 µM,6.7
CS(=O)(=O)Nc1cc(-c2ccc3ncnc(Nc4ccc(F)c(Cl)c4)c3c2)cnc1Cl,EGFR,FRET,10 µM,90 to 100
C=CC(=O)Nc1cc(Nc2nccc(Nc3cc(Cl)c(F)cc3C(C)(C)O)n2)c(OC)cc1N1CC[C@@H](N(C)C)C1,EGFR,,1 µM,76
CNCc1ccc(-c2cc(-c3nc(-c4ccc(S(=O)(=O)C(C)C)cc4)cnc3N)on2)cc1,EGFR,,0.4 µM,0
CS(=O)(=O)Nc1cccc(-c2csc(NC(=O)CSc3nc4nccnc4c(=O)n3CCc3ccccc3)n2)c1,EGFR L858R,,10 µM,-1
CCC(=O)Nc1cc(Nc2nc(N3CCc4sccc4C3)c3cccnc3n2)c(OC)cc1N1CCOCC1,EGFR L858R/T790M,ELISA,0.1 µM,7.6
COc1cc(-c2cc(-c3ccc(N4CCNCC4)cc3)cnc2N)cc(OC)c1OC,EGFR T790M,,1 µM,4
CCC(=O)Nc1cc(Nc2nc(N3CCc4sccc4C3)c3cccnc3n2)c(OC)cc1N1CCN(C(C)=O)CC1,EGFR L858R/T790M,ELISA,0.1 µM,10
COCCOc1cc2ncnc(Nc3cccc(OCCn4ccnc4[N+](=O)[O-])c3)c2cc1OCCOC,EGFR,FRET,1 µM,28
COc1cc2ncnc(Nc3ccc(Oc4ccccc4)cc3C)c2cc1OC,EGFR T790M,,1 µM,50
CNc1cccc2cc(C(=O)Nc3ccc(C(=O)O)cc3)c(=O)[nH]c12,EGFR,,10 µM,-1.7
C=CC(=O)Nc1cc(Nc2nc(N3CCc4sccc4C3)c3cccnc3n2)c(OC)cc1N1CCC(N(C)C)CC1,EGFR L858R/T790M,ELISA,0.1 µM,36
COc1cc2ncnc(Nc3ccc(Oc4ccccc4)c(C)c3C)c2cc1OC,EGFR T790M,,1 µM,22
C=C(Cl)C(=O)Nc1cc(Nc2nc(N3CCOCC3)c3sccc3n2)c(OC)cc1N(C)CCN(C)C,EGFR L858R/T790M,ELISA,0.1 µM,57.8
CCOc1cc(-c2nncn2C)ccc1Nc1ncc2cc(C)nc(NCC(C)(C)C)c2n1,EGFR,FRET,1 µM,< 15
C=CC(=O)Nc1cc(Nc2nc(N3CCc4sccc4C3)c3cccnc3n2)c(OC)cc1N1CCN(CC)CC1,EGFR L858R/T790M,ELISA,0.1 µM,23.4
O=C(CSc1nc2nccnc2c(=O)n1CCc1ccccc1)Nc1nccs1,EGFR L858R,,10 µM,1
C=CC(=O)Nc1cc(Nc2nc(N3CCc4sccc4C3)c3cccnc3n2)c(OC)cc1N1CCN(C(C)=O)CC1,EGFR L858R/T790M,ELISA,0.1 µM,19.4
CC/C(=N\NC(=O)NCc1cccc(O)c1)c1ccc(O)c(C)c1O,"Epidermal growth factor receptor (EGFR, Homo sapiens, UniProt P00533, del746-750)",,0.1 µM,-0.6
